The values that follow come from ChEMBL document CHEMBL3627719, “Discovery of bis-aryl urea derivatives as potent and selective Limk inhibitors: Exploring Limk1 activity and Limk1/ROCK2 selectivity through a combined computational study” (Bioorg Med Chem, 2015).

The IC50 is the concentration needed to halve the response being measured. The low end stands for greater potency, the high end for weaker potency.

Chain of Rho-associated protein kinase 2 (O75116 whole entry): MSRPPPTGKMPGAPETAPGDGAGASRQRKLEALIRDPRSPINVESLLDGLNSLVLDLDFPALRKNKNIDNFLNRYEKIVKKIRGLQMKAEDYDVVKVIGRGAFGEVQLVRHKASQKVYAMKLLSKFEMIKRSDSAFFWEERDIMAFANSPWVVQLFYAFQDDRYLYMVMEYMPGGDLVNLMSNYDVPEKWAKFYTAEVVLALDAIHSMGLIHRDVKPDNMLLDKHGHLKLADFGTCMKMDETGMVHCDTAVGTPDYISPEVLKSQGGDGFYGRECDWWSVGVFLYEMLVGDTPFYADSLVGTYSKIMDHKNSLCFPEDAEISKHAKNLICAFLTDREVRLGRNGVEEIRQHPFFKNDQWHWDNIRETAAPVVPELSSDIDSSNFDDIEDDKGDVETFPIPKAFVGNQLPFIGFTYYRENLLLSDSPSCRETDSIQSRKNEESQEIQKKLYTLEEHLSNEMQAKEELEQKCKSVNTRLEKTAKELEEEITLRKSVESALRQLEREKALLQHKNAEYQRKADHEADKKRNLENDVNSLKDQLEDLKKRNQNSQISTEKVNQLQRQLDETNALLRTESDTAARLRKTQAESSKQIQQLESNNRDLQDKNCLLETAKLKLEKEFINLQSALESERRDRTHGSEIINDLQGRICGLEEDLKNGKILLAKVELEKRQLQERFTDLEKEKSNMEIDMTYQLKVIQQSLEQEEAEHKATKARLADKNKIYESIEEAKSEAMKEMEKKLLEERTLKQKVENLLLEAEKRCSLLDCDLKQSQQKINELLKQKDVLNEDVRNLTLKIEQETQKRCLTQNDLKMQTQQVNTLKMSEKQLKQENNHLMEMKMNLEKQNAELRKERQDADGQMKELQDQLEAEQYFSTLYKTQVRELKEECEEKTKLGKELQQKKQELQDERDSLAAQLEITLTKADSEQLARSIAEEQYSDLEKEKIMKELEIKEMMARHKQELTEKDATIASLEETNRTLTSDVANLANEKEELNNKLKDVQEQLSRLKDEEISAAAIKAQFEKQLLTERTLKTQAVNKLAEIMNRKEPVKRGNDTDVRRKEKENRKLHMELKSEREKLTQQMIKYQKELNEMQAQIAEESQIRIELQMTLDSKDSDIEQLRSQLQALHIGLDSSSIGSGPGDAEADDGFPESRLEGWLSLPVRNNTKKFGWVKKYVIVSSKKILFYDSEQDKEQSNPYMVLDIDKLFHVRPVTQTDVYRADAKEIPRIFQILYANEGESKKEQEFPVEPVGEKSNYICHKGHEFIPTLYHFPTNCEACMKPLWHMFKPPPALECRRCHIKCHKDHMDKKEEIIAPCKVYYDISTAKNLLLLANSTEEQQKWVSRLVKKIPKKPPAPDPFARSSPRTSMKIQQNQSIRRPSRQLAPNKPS
Chain of LIM domain kinase 1 (P53667 whole entry, the tested form may be a part): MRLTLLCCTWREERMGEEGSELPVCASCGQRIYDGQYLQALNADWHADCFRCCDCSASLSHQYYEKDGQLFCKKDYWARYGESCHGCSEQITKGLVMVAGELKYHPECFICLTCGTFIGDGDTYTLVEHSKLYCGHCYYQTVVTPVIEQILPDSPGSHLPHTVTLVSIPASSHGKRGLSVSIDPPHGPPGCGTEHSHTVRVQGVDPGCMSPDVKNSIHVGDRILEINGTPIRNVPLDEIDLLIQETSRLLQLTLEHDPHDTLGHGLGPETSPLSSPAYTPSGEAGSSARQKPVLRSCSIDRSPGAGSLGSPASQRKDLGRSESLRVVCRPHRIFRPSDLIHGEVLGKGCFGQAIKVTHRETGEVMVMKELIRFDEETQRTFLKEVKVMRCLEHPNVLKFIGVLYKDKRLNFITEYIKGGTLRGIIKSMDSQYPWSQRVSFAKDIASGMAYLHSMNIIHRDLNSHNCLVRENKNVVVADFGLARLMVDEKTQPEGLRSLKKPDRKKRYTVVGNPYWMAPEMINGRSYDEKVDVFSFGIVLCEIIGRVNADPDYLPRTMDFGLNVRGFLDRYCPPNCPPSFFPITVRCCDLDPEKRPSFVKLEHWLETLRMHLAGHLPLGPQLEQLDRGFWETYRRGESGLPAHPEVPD

In the first assay the target is Rho-associated protein kinase 2 (Homo sapiens, UniProt O75116). The assay is described as follows: Inhibition of ROCK2 (unknown origin) after 4 hrs using 1 uM STK2 as substrate. The gist of the method:
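HTRF kinase assay using STK2 substrate plus ATP in STK-buffer, with test compound pin-dispensed. Reaction ran 4 h at rt and was stopped with antibody and 62.5 nM streptavidin-XL in detection buffer. After a further 1 h at rt, plates were read in HTRF mode.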
In turn, `Cc1ccc(NC(=O)Nc2ccc(-c3ncnc4[nH]cc(C)c34)cc2F)cn1` registered a concentration for half-maximal inhibition (IC50) of 2110 nM. This lies in the single-digit micromolar range.

`COc1ccc(NC(=O)Nc2ccc(-c3ncnc4[nH]cc(C)c34)cc2F)cc1` returned an IC50 of more than 20000 nM.

Molecule `Cc1c[nH]c2ncnc(-c3ccc(NC(=O)N(CCO)c4ccccc4)c(F)c3)c12` came in with an IC50 of 4510 nM. In other words, the single-digit micromolar range.

As for `Cc1cc(NC(=O)Nc2ccc(-c3ncnc4[nH]cc(C)c34)cc2F)ccn1`, inhibition was half-maximal at 2010 nM (IC50). Compared with the last molecule, the IC50 is about 2.2-fold lower.

Take `Cc1c[nH]c2ncnc(-c3ccc(NC(=O)Nc4cncnc4)c(F)c3)c12`: 1020 nM corresponded to half-maximal inhibition (IC50).

A further assay addresses LIM domain kinase 1 (Homo sapiens, UniProt P53667). The assay is described as follows: Inhibition of LIMK1 (unknown origin) using 1 uM cofilin as substrate. The gist of the method:
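IC50 was determined in 10-dose mode using a 3-fold serial dilution series. Reactions contained ATP, cofilin as substrate, and Limk1 enzyme at 50 nM.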
In the case of `Cc1ccc(NC(=O)Nc2ccc(-c3ncnc4[nH]cc(C)c34)cc2F)cn1`, the IC50 stood at 11 nM.

`COc1ccc(NC(=O)Nc2ccc(-c3ncnc4[nH]cc(C)c34)cc2F)cc1` gave an IC50 of 10 nM.

`Cc1c[nH]c2ncnc(-c3ccc(NC(=O)N(CCO)c4ccccc4)c(F)c3)c12` showed an IC50 of 85 nM.

Molecule `Cc1cc(NC(=O)Nc2ccc(-c3ncnc4[nH]cc(C)c34)cc2F)ccn1` yielded an IC50 of 19 nM.

The molecule `Cc1c[nH]c2ncnc(-c3ccc(NC(=O)Nc4cncnc4)c(F)c3)c12` yielded a 50% inhibitory concentration (IC50) of 55 nM.
